Experimental data published in ChEMBL document CHEMBL3046203, “Bioactivity-guided fractionation and GC/MS fingerprinting of Angelica sinensis and Angelica archangelica root components for antifungal and mosquito deterrent activity” (2009).
Active and inactive are the calls of the source. The calls are words filed in the database; no cut-off is given here.

Experiments:
[1] = tested on: Colletotrichum gloeosporioides; experiment: Antifungal activity against Colletotrichum gloeosporioides assessed as as appearance of diffuse zone of inhibition at 2 mM in 2 uL solution by direct bio-autography assay1; assay type: functional, organism-based
[2] = tested on: Colletotrichum gloeosporioides; experiment: Antifungal activity against Colletotrichum gloeosporioides assessed as as appearance of diffuse zone of inhibition at 2 mM in 2 uL solution by direct bio-autography assay; assay type: functional, organism-based
Colletotrichum acutatum = experiment: Antifungal activity against Colletotrichum acutatum assessed as appearance of diffuse zone of inhibition at 2 mM in 2 uL solution by direct bio-autography assay; assay type: functional, organism-based
Anopheles stephensi = experiment: Feeding deterrent activity against Anopheles stephensi assessed as proportion of mosquitoes not biting at 25 nmol/cm2 cloth relative to untreated control; assay type: functional
Summary of the method: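 Klun and Debboun in vitro module assay with mated nulliparous An. stephensi females (Delhi strain, 5-15 d old), given water only for 24 h before testing. Compounds were applied in ethanol to organdy cloth at 25 nmol/cm2 against an ethanol-treated control cloth. Conditions were 24-26 °C and 24-51% RH, 1300-1600 h, with 100 females (20 replicates). The proportion not biting was scored.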

Aedes aegypti = experiment: Feeding deterrent activity against Aedes aegypti liverpool assessed as proportion of mosquitoes not biting at 25 nmol/cm2 cloth relative to untreated control; assay type: functional
Summary of the method: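 In vitro Klun and Debboun module assay with mated nulliparous Ae. aegypti females (red eye Liverpool strain, 5-15 d old), denied water for 24 h before testing. Treatments in ethanol were applied to organdy cloth at 25 nmol/cm2, with an ethanol-treated cloth as control. Testing ran at 24-26 °C and 24-51% RH, 1300-1600 h, using 85 females (17 replicates). Read-out was the proportion not biting.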

| SMILES | growth inhibition (GI) [1] | growth inhibition (GI) [2] | growth inhibition (GI) (Colletotrichum acutatum) | Ratio (Anopheles stephensi) | Ratio (Aedes aegypti) |
| --- | --- | --- | --- | --- | --- |
| Cc1cc(C2CC2)nc(Nc2ccccc2)n1 | Active | Active | Active | – | – |
| CCCCNC(=O)n1c(NC(=O)OC)nc2ccccc21 | – | Active | Active | – | – |
| CC1=CCC[C@@H]2[C@@](C)(CC=O)[C@H](C)CC[C@@]12C [CALLICARPENAL] | – | – | – | 0.72 | 0.91 |
| CCC/C=C1\OC(=O)C2=C1CCC=C2 [LIGUSTILIDE] | – | – | – | 0.66 | 0.79 |
| CCN(CC)C(=O)c1cccc(C)c1 [DIETHYLTOLUAMIDE] | – | – | – | 0.51 | 0.67 |
| CO/C=C(/C(=O)OC)c1ccccc1Oc1cc(Oc2ccccc2C#N)ncn1 | – | Active | Active | – | – |
